This is a sample that favours compounds with a hit; in the whole collection about 2.2% have one here.
Runt-CBFb FRET – blocks binding of human RUNX1 Runt domain to CBFb | inhibition, % at 20 µM | actives 0.46% (n = 220,000) | Q01196+Q13951 | Cerulean-Runt/Venus-CBFb FRET ratio 530/480, 1 h;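 active = inhibition over about 50% at 20 µM in the single-dose screen, limit read from the data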
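test system = Cerulean-tagged RUNX1 Runt domain (FRET donor) fusion protein | reagent = Venus-CBFb binding partner, 100 nM | incubation = protein complex preformed 1 h, compound exposure 1 h, room temperature, dark | detection = FRET fluorescence | read-out basis = loss of energy transfer signal | controls = 5 µM unlabeled CBFb as full-inhibition high control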
TbHK1 inh – blocks Trypanosoma brucei hexokinase 1 activity; recombinant TbHK1, G6PDH-coupled NADH A340; inhibition, % at 10 µM; actives 0.11% (n = 220,000);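 active = inhibition of 50% or more in the single-dose primary screen; inactive = inhibition below 50%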
Runt-SMMHC FRET – Runt domain-CBFb-SMMHC interaction inhibition; Q01196+Q13951; Cerulean-Runt/Venus-CBFb-SMMHC FRET ratio 530/480, 1 h; inhibition, % at 20 µM; actives 0.74% (n = 220,000); AID 1434;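 active = mean inhibition across duplicate retests at 20 µM reaching about 50%, limit read from the data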;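 also: inhibitors lower the FRET ratio by blocking Runt binding to CBFb-SMMHC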
RanGTP-Impb inh – disruptors of Ran-importin-beta complex formation – biochemical, FRET, CFP-Ran, YFP-importin-beta, homogeneous, primary screen; actives 1.1% (n = 300,000); cell-free CFP-Ran/YFP-importin-beta FRET ratio; inhibition, % (concentration not given with the values);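 active = more than half of the replicate wells show a fall in the fluorescence ratio signal beyond about 16%, limit read from the data, passing the limit was not always enough; inconclusive = exactly half of the replicate wells pass the set limit; inactive = fewer than half of replicates pass the limit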
14-3-3 Bad PPI – disrupts binding of bovine 14-3-3 zeta to phospho-Bad peptide. P63103. TR-FRET 14-3-3zeta/Dy647-pBad peptide displacement, 1 h. inhibition, % at 21.7 µM. actives 0.71% (n = 220,000). AID 781;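 active = inhibition above about 70%, limit read from the data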
Target sequence (P63103 whole entry, looked up): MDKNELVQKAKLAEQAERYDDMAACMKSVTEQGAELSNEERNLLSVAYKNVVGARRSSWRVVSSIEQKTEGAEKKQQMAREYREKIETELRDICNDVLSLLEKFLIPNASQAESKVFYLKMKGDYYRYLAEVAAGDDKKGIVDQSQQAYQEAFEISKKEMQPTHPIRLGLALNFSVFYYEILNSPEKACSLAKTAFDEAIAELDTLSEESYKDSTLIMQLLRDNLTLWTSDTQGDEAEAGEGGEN
Hck-Nef inh – inhibitors of human Hck kinase activated by Nef; inhibition, % at 20 µM; actives 0.68% (n = 220,000); P08631; Recombinant Hck-YEEI plus Nef, Z-Lyte FRET kinase assay; AID 463187;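 active = Hck-Nef kinase inhibition above about 50%, limit read from the data; inactive = inhibition below that limit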
Target sequence (P08631 whole entry, looked up): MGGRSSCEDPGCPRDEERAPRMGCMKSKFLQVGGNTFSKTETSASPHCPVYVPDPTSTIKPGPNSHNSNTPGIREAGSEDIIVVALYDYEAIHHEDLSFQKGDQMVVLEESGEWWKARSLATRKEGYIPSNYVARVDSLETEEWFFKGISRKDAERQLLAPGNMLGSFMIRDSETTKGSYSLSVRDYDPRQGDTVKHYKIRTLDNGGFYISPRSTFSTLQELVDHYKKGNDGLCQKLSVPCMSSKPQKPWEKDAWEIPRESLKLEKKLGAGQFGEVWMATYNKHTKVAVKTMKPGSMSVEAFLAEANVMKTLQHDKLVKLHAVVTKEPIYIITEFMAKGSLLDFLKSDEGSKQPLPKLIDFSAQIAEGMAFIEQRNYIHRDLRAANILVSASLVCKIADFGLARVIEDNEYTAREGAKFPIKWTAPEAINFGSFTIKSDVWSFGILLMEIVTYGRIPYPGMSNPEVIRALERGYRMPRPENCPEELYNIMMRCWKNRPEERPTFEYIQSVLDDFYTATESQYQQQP
G6PDH ctr – inhibits Leuconostoc G6PDH, counter-screen for TbHK1 inhibitors; purified G6PDH, NADH absorbance, 1 h; actives 7% (n = 210); shares compounds with TbHK1 inh; inhibition, % at 10 µM;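 active = at least 50% inhibition in the glucose-6-phosphate dehydrogenase coupled counterscreen; inconclusive = no clear call, values can overlap the other calls; inactive = inhibition below 50%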
TbHK1 rescreen – T. brucei hexokinase 1 inhibition, rescreen | shares compounds with TbHK1 inh | recombinant TbHK1, G6PDH-coupled NADH A340 absorbance | inhibition, % at 10 µM | actives 10% (n = 210) | AID 2560;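 active = inhibition of at least 50% in both of the two screening runs; inconclusive = at least 50% in one run, below 50% in the other; inactive = inhibition below 50% in both runs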
RUNX1 CBFb TR – inhibitors of human RUNX1 Runt domain binding to CBFb; shares compounds with Runt-CBFb FRET; TR-FRET RUNX1 Runt domain-CBFb binding; inhibition, % at 20 µM; actives 20% (n = 480); AID 1502; in the data active = inhibition above about 40%
Hck-Nef confirm – confirmation of Hck-Nef kinase inhibitors. calls only at 10 µM. AID 463188. actives 28% (n = 1,300). shares compounds with Hck-Nef inh. Recombinant Hck-YEEI:Nef, Z-Lyte FRET kinase assay;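 active = average inhibition of at least 50%, with Z-scores no higher than 3 in both the phospho-tyrosine peptide and fluorescence counterscreens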
Of the large screens only hits and unclear results are named; the others gave an inactive call (follow-up assays come after a bar, where shown); ! = a repeat was not active.

O=C(c1cccc(Cl)c1)N1CCC(N2CCC(C(=O)N3CCOCC3)CC2)CC1	none
Cc1ccc(-c2nc(N)s[n+]2-c2ccccc2)cc1	TbHK1 inh 98, Runt-SMMHC FRET 65, Hck-Nef inh 101 | G6PDH ctr inactive | TbHK1 rescreen 95 | Hck-Nef confirm active
COc1ccc(-c2nc3c(c(=O)c4ccccc4n3C)c(=O)n2Cc2ccccc2)cc1	Runt-CBFb FRET 53 | RUNX1 CBFb TR 61
COc1ccccc1NS(=O)(=O)c1cc(NC(=O)c2cccs2)ccc1N1CCCC1	Runt-CBFb FRET 50 | RUNX1 CBFb TR inactive
CCC1Oc2ccccc2N(CC(=O)Nc2ccccc2OC)C1=O (stereo not given)	TbHK1 inh 51 | G6PDH ctr inactive | TbHK1 rescreen inactive
CCC(=O)NC(c1cccs1)c1cc([N+](=O)[O-])c2cccnc2c1O (stereo not given)	TbHK1 inh 52 | G6PDH ctr inactive | TbHK1 rescreen inactive
Cc1ccccc1OCc1n(CC(=O)OC2CC(C)CCC2C(C)C)c2ccccc2[n+]1C (stereo not given)	TbHK1 inh 76! | G6PDH ctr inactive | TbHK1 rescreen inactive
COC(=O)C1=C(C)N(Cc2ccc(C)cc2)C(=O)/C1=C\c1ccc(O)c(OC)c1	none
Nc1ncnc(Sc2ncccn2)c1[N+](=O)[O-]	Runt-CBFb FRET 62 | RUNX1 CBFb TR inactive
CC(=O)c1cccc(NC(=O)C2CC(c3ccc(F)cc3)=NO2)c1 (stereo not given)	none
COc1ccc(CCNC(=O)c2nnn(CC(=O)Nc3ccccc3C)c2N)cc1OC	TbHK1 inh 55 | G6PDH ctr inactive | TbHK1 rescreen inactive
CC(=O)Nc1ccc(S(=O)(=O)N2CCN(c3cc(C(F)(F)F)ccn3)CC2)cc1	Runt-CBFb FRET 56 | RUNX1 CBFb TR 76
CN1C(=O)C(Cl)(Cl)C(=O)c2ccccc21	Runt-CBFb FRET 54, TbHK1 inh 75 | G6PDH ctr inactive | TbHK1 rescreen inactive | RUNX1 CBFb TR inactive
COc1ccccc1NS(=O)(=O)c1cc(NC(=O)c2sccc2C)ccc1N1CCCC1	Runt-CBFb FRET 51 | RUNX1 CBFb TR inactive
Cc1noc(C)c1CSc1ncnc2ccccc12	none
O=C(COC(=O)c1cccs1)NCc1ccco1	none (no result: TbHK1 inh, 14-3-3 Bad PPI, Hck-Nef inh)
C/C(=N/NC(=O)c1cc(O)c(O)c(O)c1)c1ccc([N+](=O)[O-])cc1	Runt-CBFb FRET 54 | RUNX1 CBFb TR 67
COc1ccccc1NS(=O)(=O)c1cc(NC(=O)c2sccc2C)ccc1N1CCOCC1	none
C=CCNC(=O)CC(C)C(CCCCC)C(=O)O (stereo not given)	TbHK1 inh 50 | G6PDH ctr inactive | TbHK1 rescreen inactive
Cn1c(NNC(=O)c2c(F)cccc2F)cc(=O)n(C)c1=O	none
CCOC(=O)c1ccc(N2C(=O)c3n[nH]c(-c4ccco4)c3C2c2ccc([N+](=O)[O-])cc2)cc1 (stereo not given)	Runt-CBFb FRET 68 | RUNX1 CBFb TR inactive
CCN(CC)S(=O)(=O)c1ccc(C(=O)NC2=C(C(=O)OC)SCC2)cc1	TbHK1 inh 55 | G6PDH ctr inactive | TbHK1 rescreen inactive
CCN(CCCNC(=O)CC(C(=O)N1CCc2ccccc21)n1ccnc1)c1ccccc1 (stereo not given)	TbHK1 inh 56 | G6PDH ctr inactive | TbHK1 rescreen inactive
Cc1ccccc1-n1sc2cc(F)ccc2c1=O	TbHK1 inh 55 (no result: RanGTP-Impb inh) | G6PDH ctr inactive | TbHK1 rescreen 79
CC1Oc2ccccc2N(CC(=O)NC2CCCCC2)C1=O (stereo not given)	none (no result: Runt-CBFb FRET, TbHK1 inh, Runt-SMMHC FRET, 14-3-3 Bad PPI, Hck-Nef inh)
Cc1nc2ccccc2c(=O)n1/N=C/c1ccc([N+](=O)[O-])o1	Runt-CBFb FRET 57 | RUNX1 CBFb TR inactive
COc1ccc(/C=C2\SC(=Nc3ccccc3)NC2=O)cc1	none (no result: Runt-CBFb FRET, TbHK1 inh, Runt-SMMHC FRET, 14-3-3 Bad PPI, Hck-Nef inh)
O=C(NC(Cc1c[nH]c2ccccc12)C(=O)O)c1ccccc1 (stereo not given)	none
Nc1c(S(=O)(=O)c2cccc(Cl)c2)c2nc3ccccc3nc2n1CCN1CCOCC1	none
COc1c(Br)cc2c(C)c(C(=O)O)oc2c1Br	none
Cc1ccc(CNC(=O)CCS(=O)(=O)c2ccc(Br)cc2)cc1	TbHK1 inh 68, 14-3-3 Bad PPI 96 | G6PDH ctr inactive | TbHK1 rescreen 79
COC(=O)c1ccc(OCC(O)CN(CC(C)C)CC(C)C)cc1 (stereo not given)	none
CC(C)OCCCn1c(=N)c(C(N)=S)cc2c(=O)n3ccccc3nc21	Runt-CBFb FRET 65, Runt-SMMHC FRET 65 | RUNX1 CBFb TR inactive
COc1ccc(OC)c(NC(=O)CSc2nccn2Cc2ccco2)c1	none (no result: Runt-CBFb FRET, TbHK1 inh, Runt-SMMHC FRET, 14-3-3 Bad PPI, Hck-Nef inh)
COc1cccc(C(=O)NCC(=O)OCc2ccc(F)cc2Cl)c1	none
NS(=O)(=O)c1ccc(N/N=C/c2ccc(O)c(O)c2O)c([N+](=O)[O-])c1	TbHK1 inh 67, Runt-SMMHC FRET 65, 14-3-3 Bad PPI 89, Hck-Nef inh 51 (no result: RanGTP-Impb inh) | G6PDH ctr inactive | TbHK1 rescreen inactive
O=C1c2nccnc2C(=O)N1c1ccc(C(F)(F)F)cc1	none
CCc1ccc(CN2CCN(C(=O)c3ccco3)CC2)cc1	none (no result: Runt-CBFb FRET, TbHK1 inh, Runt-SMMHC FRET, 14-3-3 Bad PPI, Hck-Nef inh)
Cc1cc(C)c2c(=O)n(CC(=O)Nc3ccc(Cl)cc3)sc2n1	none
Cc1ccc(S(=O)(=O)N2CCN(Cc3ccccn3)CC2)cc1	none
O=c1c2ccccc2sn1-c1nccs1	Runt-CBFb FRET 50, TbHK1 inh 72, Runt-SMMHC FRET 80 | G6PDH ctr inactive | TbHK1 rescreen 74 | RUNX1 CBFb TR inactive
COCCCNC(=S)N(CCCO)Cc1cc2cc3c(cc2[nH]c1=O)OCO3	none (no result: Runt-CBFb FRET, TbHK1 inh, Runt-SMMHC FRET, 14-3-3 Bad PPI, Hck-Nef inh)
COc1ccc(CNC(=O)[C@H](C)NC(=O)C2CCN(C(=O)[C@H](CCSC)NC(=O)OC(C)(C)C)CC2)cc1	none (no result: Runt-CBFb FRET, TbHK1 inh, Runt-SMMHC FRET, 14-3-3 Bad PPI, Hck-Nef inh)
CCCc1nc2c(=O)n(C)c(=O)nc-2n(C)n1	none (no result: RanGTP-Impb inh)
CC(NC(=O)Nc1ccccc1)C(c1ccccc1)N1CCOCC1 (stereo not given)	RanGTP-Impb inh inconclusive

High-throughput results (PubChem BioAssay)
